Most compounds without a hit are left out; they make up all but 1% or so of the library.
RAD54 inh: inhibitors of human RAD54 branch migration. Q92698. RAD54 Holliday junction branch migration, FAM/BHQ fluorescence. inhibition, % at 10.4 µM. actives 0.14% (n = 360,000);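 active means mean normalized replicate activity at least 40 and at least half of replicates scoring 40 or more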;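 further: 0% = median of neutral control wells and 100% = median of positive control wells; inhibitors cause a drop in the FAM fluorescence signal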
Target sequence (Q92698 whole entry, looked up): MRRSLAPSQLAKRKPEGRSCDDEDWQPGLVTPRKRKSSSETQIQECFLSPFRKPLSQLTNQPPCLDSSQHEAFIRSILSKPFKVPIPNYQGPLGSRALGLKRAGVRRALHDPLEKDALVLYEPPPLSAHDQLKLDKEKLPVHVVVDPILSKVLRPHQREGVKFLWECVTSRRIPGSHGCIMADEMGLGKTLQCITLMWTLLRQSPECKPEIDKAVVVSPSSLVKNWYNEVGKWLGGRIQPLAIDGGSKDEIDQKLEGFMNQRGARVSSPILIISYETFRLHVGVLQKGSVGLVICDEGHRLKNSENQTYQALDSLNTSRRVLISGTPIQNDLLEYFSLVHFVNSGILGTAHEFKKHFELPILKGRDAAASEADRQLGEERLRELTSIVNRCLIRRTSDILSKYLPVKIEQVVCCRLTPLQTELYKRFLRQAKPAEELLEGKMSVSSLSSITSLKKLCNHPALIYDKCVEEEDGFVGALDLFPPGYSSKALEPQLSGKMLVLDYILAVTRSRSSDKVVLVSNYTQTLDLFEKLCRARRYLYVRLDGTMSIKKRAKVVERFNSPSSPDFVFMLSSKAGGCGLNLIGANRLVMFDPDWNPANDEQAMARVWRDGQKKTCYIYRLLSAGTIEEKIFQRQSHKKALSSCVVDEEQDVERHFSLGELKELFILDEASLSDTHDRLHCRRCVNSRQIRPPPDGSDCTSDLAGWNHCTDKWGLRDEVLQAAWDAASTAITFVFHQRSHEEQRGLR
FID counter: counter-screen for HCV NS3 helicase inhibitors: DNA intercalator displacement. DNA fluorescent intercalator displacement, fluorescence. inhibition, % at 7.9 µM. actives 0.17% (n = 290,000). AID 1845; in the data active means inhibition above about 37%;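 further: 0% = vehicle and 100% = reference compound; higher means more ethidium bromide displaced from hairpin DNA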
PvdQ acylase: blocks Pseudomonas aeruginosa PvdQ acylase activity. purified PvdQ acylase, fluorescence plate reader. inhibition, % at 10 µM. actives 0.063% (n = 340,000). AID 488965; in the data active means inhibition above about 30%, passing the limit was not always enough;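 further: 0% = vehicle neutral wells and 100% = reference inhibitor wells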
VIM-2 inhibitor: inhibitors of Pseudomonas aeruginosa VIM-2 metallo-beta-lactamase. purified VIM-2, nitrocefin hydrolysis, epi-absorbance fluorescence. inhibition, % at 5.6 µM. actives 0.89% (n = 290,000). AID 1527;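 active means inhibition above the mean of all tested compounds plus 3 SD, cutoff set per screening run, cut at about 7.5% in these data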;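 further: red hydrolysis product quenches plate fluorescence so inhibitors raise well fluorescence; 0% = enzyme with DMSO and 100% = DMSO without enzyme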
IMP-1 inhibitor: inhibitors of Pseudomonas aeruginosa IMP-1 metallo-beta-lactamase | actives 0.45% (n = 290,000) | purified IMP-1, nitrocefin hydrolysis, epi-absorbance fluorescence | inhibition, % at 5.6 µM;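 active means inhibition above the mean plus 3 SD of all compounds in the same screening run, cut at about 4.5% in these data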;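 further: 0% = IMP-1 with DMSO and 100% = DMSO wells lacking enzyme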
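Material – recombinant IMP-1 enzyme, purified · Amount – IMP-1 0.2 nM before substrate addition · Medium – HEPES buffer pH 7.1 with ZnSO4 and Brij 35 · Timing – 25 °C, 15 min preincubation, 25 min reaction · Measured by – plate fluorescence quenching by hydrolysis product, ex 480/em 530 nm · Read-out – percent enzyme inhibition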
* marks the source's active call; other numbers are inactive results; x = no result given.

SMILES	RAD54 inh	FID counter	PvdQ acylase	VIM-2 inhibitor	IMP-1 inhibitor
CCOC(=O)c1ccc(N2Cc3ccccc3C2=NC(=O)c2cccc([N+](=O)[O-])c2)cc1	x	x	44.9*	x	x
Cc1ccc(C(C#N)c2ccc(Cl)nn2)cc1 (stereo not given)	x	-2.4	85.8*	-0.2	-1.5
CN(C)CCN(C(=O)c1ccc2c(c1)OCCO2)c1nc2ccc(Cl)cc2s1	-1.6	8.5	5.8	-2.0	-1.5
CC(C)NC(=O)Nc1ccc2c(c1)C(=O)N([C@H](C)CO)C[C@H](C)[C@@H](CN(C)C(=O)CCCN(C)C)OCCCC[C@H](C)O2	-10.8	x	x	x	x
O=C(Cc1ccccc1)Nc1nc(=O)c2ccccc2s1	5.9	-2.5	-21.3	11.0*	-0.1
N=c1c(C(=O)NC2CCCC2)cc2c(=O)n3ccccc3nc2n1Cc1ccccc1	12.4	4.1	-9.2	7.9*	-0.5
C[C@@H]1CCCCO[C@@H](CN(C)C(=O)Nc2ccc3c(c2)OCO3)[C@H](C)CN([C@@H](C)CO)C(=O)c2cc(NC(=O)Nc3ccc(C(F)(F)F)cc3)ccc2O1	-7.6	x	x	x	x
Cc1ccnc2nc(C(=O)Nc3nc4ccccc4s3)nn12	-1.8	-4.2	10.1	0.8	5.0*
CCC(=O)N1C[C@@H](C)[C@@H](OC)CN(C)C(=O)c2cc(NS(=O)(=O)CC)ccc2OC[C@H]1C	-11.4	x	x	x	x
O=C(CCC(=O)c1cccs1)c1cccs1	-3.7	-0.1	-3.4	-2.4	4.6*
CCCn1c2ccc(F)cc2c2nnc(SCCN3CCCCC3)nc21	x	-3.0	-17.0	5.2	-1.3
O=C(O)c1ccc(S(=O)(=O)c2ccc3c(c2)C(=O)N(NC(=O)c2ccccc2)C3=O)cc1	3.8	-1.5	-7.5	-1.6	5.1*
Cc1ccc(-c2nnc(SCC(=O)n3c4c(c5ccccc53)CCCC4)o2)cc1	x	-1.3	x	-0.6	1.2
COc1ccc(CN(C)C[C@@H]2Oc3ccc(NC(=O)Nc4ccc(F)cc4)cc3C(=O)N([C@H](C)CO)C[C@H]2C)cc1	71.7*	x	x	x	x
CC(C)C(=O)Nc1nnc(CSCc2ccccc2F)s1	x	-7.9	-13.9	10.3*	-0.7
Cc1ccc(C)c(NC(=S)Nc2cccc3cnccc23)c1	x	4.6	-7.3	10.9*	0.0
Cc1ccc(-n2c(C)nc3ccsc3c2=O)cc1	-2.9	x	3.2	x	x
Cc1noc(C)c1S(=O)(=O)N(C)C[C@@H]1OCCCC[C@@H](C)Oc2ccc(NC(=O)c3ccccc3)cc2C(=O)N([C@H](C)CO)C[C@@H]1C	-6.7	x	x	x	x
CCOC(=O)c1cnc2c(Cl)c(Cl)ccc2c1NCCN1CCOCC1	-2.6	-20.4	-11.6	7.7*	-1.7
C[C@H]1CN([C@@H](C)CO)C(=O)CCCn2cc(nn2)CO[C@H]1CN(C)C(=O)NC1CCCC1	-7.4	x	x	x	x
CO[C@@H]1CN(C)C(=O)c2cc(NS(C)(=O)=O)ccc2OC[C@H](C)N(C(=O)NC(C)C)C[C@H]1C	-4.7	x	x	x	x
COc1ccccc1C(=O)Nc1c2c(nn1-c1ccc(Cl)cc1)CS(=O)(=O)C2	-0.9	-9.9	-15.1	5.7	10.5*
Cc1nc2c3cc(Cl)ccc3n(CCN3CCCCC3)c2s1	17.7	39.2*	-8.8	4.9	5.1*
CCc1ccc(CNC(=O)CCCn2c(=O)c3cccn3c3cccnc32)cc1	0.4	-39.9	7.2	-1.5	-3.6
O=S(=O)(N/N=C/c1ccccc1F)c1ccccc1	x	3.5	-8.0	-1.7	-2.2
SMILES	RAD54 inh	FID counter	PvdQ acylase	VIM-2 inhibitor	IMP-1 inhibitor
C[C@H](CO)N1C[C@H](C)[C@@H](CN(C)Cc2ccc(Cl)c(Cl)c2)Oc2ccc(NS(=O)(=O)c3cn(C)cn3)cc2C1=O	-6.6	x	x	x	x
Cc1ccc(C(=O)C[n+]2cc(-c3ccc(C)cc3)n3c2CCCCC3)cc1	21.5	38.9*	-6.1	4.3	0.5
COC(=O)C1CCN(c2ccc([N+](=O)[O-])cc2)CC1	x	-2.4	21.3	-3.3	-5.0
COc1ccccc1CNC(=O)N1CCN(c2ccccc2C)CC1	-3.4	-24.6	-9.8	1.1	52.5*
O=C(N/N=C/c1ccncc1)c1sc2ccccc2c1Cl	-1.6	-28.0	-9.5	8.9*	-2.4
COc1ccc(CC(=O)Nc2ccc(-c3cn4ccccc4n3)cc2)cc1	2.0	-1.5	-6.2	-3.5	-1.5
Cc1cccc(NC(=O)c2cccc(N3C(=O)CCC3=O)c2)c1	13.1	-2.2	-10.4	-2.9	-3.1
C[C@H]1CN([C@@H](C)CO)S(=O)(=O)c2ccc(C3=CCCCC3)cc2O[C@H]1CN(C)C(=O)C1CCOCC1	-7.6	x	x	x	x
Cc1ccc(C(=O)O)cc1N1C(=O)c2cccc3c([N+](=O)[O-])ccc(c23)C1=O	-20.5	-24.4	1.3	1.0	6.1*
O=C(COc1ccc2ccc(=O)oc2c1)NCCCn1ccnc1	-3.4	-5.6	-14.8	1.4	-1.2
O=C(C[C@@H]1CC[C@H]2[C@@H](COC[C@H](O)CN2Cc2ccccc2)O1)N1CCOCC1	4.4	x	x	x	x
O=C(NC(=S)NCCC1=CCCCC1)c1ccccc1Br	4.6	-24.9	-13.0	24.7*	-2.4
C[C@H]1CN([C@@H](C)CO)C(=O)c2cc(NC(=O)Cc3ccccc3)ccc2O[C@H]1CN(C)S(=O)(=O)c1cccs1	0.7	x	x	x	x
O=C(O)C1Nc2c(cccc2C(F)(F)F)C2C=CCC12 (stereo not given)	x	-10.9	x	0.7	-1.7
CC(=O)Oc1cc2oc(=O)c3c(c2cc1Cl)CCC3	1.4	-6.6	-8.9	9.7*	-4.9
Cc1cc(Nc2ccc3c(c2)OCCO3)n2nc(C)nc2n1	-3.4	-5.2	4.1	14.1*	-3.3
C[C@@H]1CN([C@H](C)CO)C(=O)c2cc(NC(=O)Nc3ccc4c(c3)OCO4)ccc2O[C@@H](C)CCCCO[C@H]1CN(C)Cc1ccc(C(F)(F)F)cc1	0.5	x	x	x	x
Cc1cc(C)c2ccc(C(=O)O)nc2c1O	-19.1	0.5	-6.3	9.7*	-3.0
CN1C(=O)C2C(C1=O)C1C=C(CCCO)C2C(c2ccc(CN3CCCC3)cc2)N1Cc1sc2ccccc2c1Cl (stereo not given)	-8.9	x	x	x	x
CSc1nc(SCCN(C)C)c2c3c(sc2n1)COC(C)(C)C3	x	6.7	-10.9	8.9*	-1.7
COCC(N)(c1ccccc1)c1nc2ccccc2n1C (stereo not given)	8.3	-7.5	0.2	9.0*	-2.8
C[C@H](CO)N1C[C@H](C)[C@@H](CN(C)S(C)(=O)=O)Oc2ccc(NS(C)(=O)=O)cc2C1=O	5.5	x	x	x	x
CCC(=O)N(C)C[C@@H]1Oc2cc(C#CC(C)C)ccc2S(=O)(=O)N([C@H](C)CO)C[C@H]1C	-0.1	x	x	x	x
COc1cccc2c(N/N=C/c3ccccc3)cc(C)nc12	2.6	-19.0	8.8	0.0	-1.4
COc1ccc(S(=O)(=O)N(C)C[C@@H]2Oc3ccc(NC(=O)Cc4ccccc4)cc3C(=O)N([C@@H](C)CO)C[C@@H]2C)cc1	-3.8	x	x	x	x
